Test results from ChEMBL document CHEMBL5058577, “EUbOPEN Chemogenomics Library 2 (Multiplex)” (2022).

Tested on: U2OS
Experiment: Multiplex assay against U2OS
Type: toxicity, cell-based
Settings: human
In short: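 On a CQ1 microscope at 37°C and 5% CO2, live cells were imaged after compound addition. They had been stained at seeding with Hoechst33342, BioTracker Green Microtubule Cytoskeleton Dye, MitoTracker Red and Annexin V Alexa Fluor 680. CellPathfinder machine-learning gating assigned cells to Hoechst high-intensity objects or normal cells, normal cells to healthy, pyknosed or fragmented nuclei, and pyknosed cells to mitotic or apoptotic. Tubulin, mitochondrial-mass and membrane-permeability phenotypes are per cents of healthy-nucleus cells.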

[1] = 12 h, 1 µM, compound concentration 1 uM, replicate 1
[2] = 12 h, 1 µM, compound concentration 1 uM, replicate 2
[3] = 12 h, 10 µM, compound concentration 10 uM, replicate 1
[4] = 12 h, 10 µM, compound concentration 10 uM, replicate 2
[5] = 24 h, 1 µM, compound concentration 1 uM, replicate 1
[6] = 24 h, 1 µM, compound concentration 1 uM, replicate 2
[7] = 24 h, 10 µM, compound concentration 10 uM, replicate 1
[8] = 24 h, 10 µM, compound concentration 10 uM, replicate 2
[9] = 48 h, 1 µM, compound concentration 1 uM, replicate 1
[10] = 48 h, 1 µM, compound concentration 1 uM, replicate 2
[11] = 48 h, 10 µM, compound concentration 10 uM, replicate 1
[12] = 48 h, 10 µM, compound concentration 10 uM, replicate 2

## COc1cc2nc(N3CCN(C(=O)c4ccco4)CC3)nc(N)c2cc1OC.Cl [PRAZOSIN HYDROCHLORIDE]
[1]
  Population Apoptotic (%): 88%
  Population Fragmented Nuclei (%): 21%
  Population Healthy Nuclei (%): 70%
  Population Hoechst High Intensity Objects (%): 2%
  Population Membrane Permeable-Phenotype (%): 4%
  Population Mitochondria Different-Phenotype (%): 2%
  Population Mitotic Cells (%): 11%
  Population Normal (%): 97%
  Population Pyknosed Nuclei (%): 7%
  Population Tubulin-Different-Phenotype (%): 1%
  Total Cell Count: 235
[2]
  Population Apoptotic (%): 94%
  Population Fragmented Nuclei (%): 18%
  Population Healthy Nuclei (%): 69%
  Population Hoechst High Intensity Objects (%): 1%
  Population Membrane Permeable-Phenotype (%): 5%
  Population Mitochondria Different-Phenotype (%): 7%
  Population Mitotic Cells (%): 5%
  Population Normal (%): 98%
  Population Pyknosed Nuclei (%): 12%
  Population Tubulin-Different-Phenotype (%): 8%
  Total Cell Count: 159
[3]
  Population Apoptotic (%): 86%
  Population Fragmented Nuclei (%): 25%
  Population Healthy Nuclei (%): 67%
  Population Hoechst High Intensity Objects (%): 3%
  Population Membrane Permeable-Phenotype (%): 12%
  Population Mitochondria Different-Phenotype (%): 2%
  Population Mitotic Cells (%): 13%
  Population Normal (%): 96%
  Population Pyknosed Nuclei (%): 7%
  Population Tubulin-Different-Phenotype (%): 6%
  Total Cell Count: 216
[4]
  Population Apoptotic (%): 72%
  Population Fragmented Nuclei (%): 15%
  Population Healthy Nuclei (%): 74%
  Population Hoechst High Intensity Objects (%): 0%
  Population Membrane Permeable-Phenotype (%): 4%
  Population Mitochondria Different-Phenotype (%): 5%
  Population Mitotic Cells (%): 27%
  Population Normal (%): 99%
  Population Pyknosed Nuclei (%): 9%
  Population Tubulin-Different-Phenotype (%): 7%
  Total Cell Count: 114
[5]
  Population Apoptotic (%): 95%
  Population Fragmented Nuclei (%): 22%
  Population Healthy Nuclei (%): 69%
  Population Hoechst High Intensity Objects (%): 1%
  Population Membrane Permeable-Phenotype (%): 8%
  Population Mitochondria Different-Phenotype (%): 2%
  Population Mitotic Cells (%): 4%
  Population Normal (%): 98%
  Population Pyknosed Nuclei (%): 7%
  Population Tubulin-Different-Phenotype (%): 4%
  Total Cell Count: 273
[6]
  Population Apoptotic (%): 100%
  Population Fragmented Nuclei (%): 15%
  Population Healthy Nuclei (%): 74%
  Population Hoechst High Intensity Objects (%): 0%
  Population Membrane Permeable-Phenotype (%): 10%
  Population Mitochondria Different-Phenotype (%): 5%
  Population Mitotic Cells (%): 0%
  Population Normal (%): 100%
  Population Pyknosed Nuclei (%): 10%
  Population Tubulin-Different-Phenotype (%): 9%
  Total Cell Count: 188
[7]
  Population Apoptotic (%): 78%
  Population Fragmented Nuclei (%): 23%
  Population Healthy Nuclei (%): 68%
  Population Hoechst High Intensity Objects (%): 2%
  Population Membrane Permeable-Phenotype (%): 8%
  Population Mitochondria Different-Phenotype (%): 6%
  Population Mitotic Cells (%): 21%
  Population Normal (%): 97%
  Population Pyknosed Nuclei (%): 7%
  Population Tubulin-Different-Phenotype (%): 6%
  Total Cell Count: 244
[8]
  Population Apoptotic (%): 85%
  Population Fragmented Nuclei (%): 13%
  Population Healthy Nuclei (%): 71%
  Population Hoechst High Intensity Objects (%): 1%
  Population Membrane Permeable-Phenotype (%): 7%
  Population Mitochondria Different-Phenotype (%): 5%
  Population Mitotic Cells (%): 14%
  Population Normal (%): 98%
  Population Pyknosed Nuclei (%): 15%
  Population Tubulin-Different-Phenotype (%): 4%
  Total Cell Count: 138
[9]
  Population Apoptotic (%): 94%
  Population Fragmented Nuclei (%): 16%
  Population Healthy Nuclei (%): 74%
  Population Hoechst High Intensity Objects (%): 2%
  Population Membrane Permeable-Phenotype (%): 6%
  Population Mitochondria Different-Phenotype (%): 2%
  Population Mitotic Cells (%): 5%
  Population Normal (%): 97%
  Population Pyknosed Nuclei (%): 9%
  Population Tubulin-Different-Phenotype (%): 2%
  Total Cell Count: 388
[10]
  Population Apoptotic (%): 100%
  Population Fragmented Nuclei (%): 15%
  Population Healthy Nuclei (%): 77%
  Population Hoechst High Intensity Objects (%): 1%
  Population Membrane Permeable-Phenotype (%): 7%
  Population Mitochondria Different-Phenotype (%): 7%
  Population Mitotic Cells (%): 0%
  Population Normal (%): 98%
  Population Pyknosed Nuclei (%): 7%
  Population Tubulin-Different-Phenotype (%): 5%
  Total Cell Count: 266
[11]
  Population Apoptotic (%): 96%
  Population Fragmented Nuclei (%): 20%
  Population Healthy Nuclei (%): 71%
  Population Hoechst High Intensity Objects (%): 1%
  Population Membrane Permeable-Phenotype (%): 5%
  Population Mitochondria Different-Phenotype (%): 2%
  Population Mitotic Cells (%): 3%
  Population Normal (%): 98%
  Population Pyknosed Nuclei (%): 8%
  Population Tubulin-Different-Phenotype (%): 3%
  Total Cell Count: 341
[12]
  Population Apoptotic (%): 94%
  Population Fragmented Nuclei (%): 15%
  Population Healthy Nuclei (%): 76%
  Population Hoechst High Intensity Objects (%): 2%
  Population Mitochondria Different-Phenotype (%): 6%
  Population Mitotic Cells (%): 5%
  Population Normal (%): 97%
  Total Cell Count: 208
